One compound from ChEMBL document CHEMBL5661979, “Pharmacological inhibition of BMK1 suppresses tumor growth through promyelocytic leukemia protein” (Cancer Cell, 2010) can be followed below.

Data set [1] deals with T1, Ribosomal protein S6 kinase alpha-3 (Homo sapiens, UniProt P51812). Description: Inhibition of RSK2 domain 2 in human HeLa cells lysate at 50 uM pre incubated for 15 mins followed by ATP acyl phosphate probe addition and measured after 10 mins by LC-MS/MS analysis relative to control. Particulars: time 25.0 min. The format is subcellular.
Data set [2] deals with T2, Serine/threonine-protein kinase TAO2 (Homo sapiens) (UniProt Q9UL54).
T2 sequence (whole entry): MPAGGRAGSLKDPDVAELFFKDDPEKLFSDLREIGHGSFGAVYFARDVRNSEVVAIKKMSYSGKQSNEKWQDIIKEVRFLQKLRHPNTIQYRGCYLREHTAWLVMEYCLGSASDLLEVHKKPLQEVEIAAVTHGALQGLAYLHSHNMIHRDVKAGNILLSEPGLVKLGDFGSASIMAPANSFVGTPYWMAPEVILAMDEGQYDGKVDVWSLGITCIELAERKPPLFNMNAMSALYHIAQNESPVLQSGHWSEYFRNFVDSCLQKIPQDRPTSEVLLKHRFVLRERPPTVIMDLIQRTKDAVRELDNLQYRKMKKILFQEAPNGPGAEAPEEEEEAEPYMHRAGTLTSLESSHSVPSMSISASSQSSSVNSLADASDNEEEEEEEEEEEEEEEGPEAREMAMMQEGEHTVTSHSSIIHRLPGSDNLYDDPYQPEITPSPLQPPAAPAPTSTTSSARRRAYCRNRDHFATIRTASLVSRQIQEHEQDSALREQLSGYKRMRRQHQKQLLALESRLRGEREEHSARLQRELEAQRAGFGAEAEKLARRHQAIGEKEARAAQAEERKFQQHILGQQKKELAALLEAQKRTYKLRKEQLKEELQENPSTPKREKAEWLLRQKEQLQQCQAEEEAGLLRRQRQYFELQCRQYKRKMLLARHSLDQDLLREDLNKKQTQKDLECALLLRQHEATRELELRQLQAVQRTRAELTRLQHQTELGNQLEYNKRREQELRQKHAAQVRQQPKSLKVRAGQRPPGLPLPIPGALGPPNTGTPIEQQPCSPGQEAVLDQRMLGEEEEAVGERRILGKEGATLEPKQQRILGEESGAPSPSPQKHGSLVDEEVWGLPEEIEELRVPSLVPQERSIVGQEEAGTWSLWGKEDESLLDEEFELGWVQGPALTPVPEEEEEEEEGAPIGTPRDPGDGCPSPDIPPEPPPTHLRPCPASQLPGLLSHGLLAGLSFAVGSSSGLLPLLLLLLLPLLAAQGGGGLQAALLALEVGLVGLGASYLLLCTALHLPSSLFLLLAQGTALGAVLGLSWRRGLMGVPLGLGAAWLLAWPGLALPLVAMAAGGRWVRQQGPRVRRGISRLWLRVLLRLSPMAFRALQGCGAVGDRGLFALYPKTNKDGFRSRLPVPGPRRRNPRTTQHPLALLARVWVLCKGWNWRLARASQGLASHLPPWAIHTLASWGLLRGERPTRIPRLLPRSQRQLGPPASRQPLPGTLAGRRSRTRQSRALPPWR
As to the kind of experiment: Inhibition of TAO2 in human HeLa cells lysate at 50 uM pre incubated for 15 mins followed by ATP acyl phosphate probe addition and measured after 10 mins by LC-MS/MS analysis relative to control. The format is subcellular. Particulars: time 25.0 min.

In data set [3] the target is T3, STE20-related kinase adapter protein beta (Homo sapiens) (UniProt Q9C0K7).
T3 sequence (whole entry): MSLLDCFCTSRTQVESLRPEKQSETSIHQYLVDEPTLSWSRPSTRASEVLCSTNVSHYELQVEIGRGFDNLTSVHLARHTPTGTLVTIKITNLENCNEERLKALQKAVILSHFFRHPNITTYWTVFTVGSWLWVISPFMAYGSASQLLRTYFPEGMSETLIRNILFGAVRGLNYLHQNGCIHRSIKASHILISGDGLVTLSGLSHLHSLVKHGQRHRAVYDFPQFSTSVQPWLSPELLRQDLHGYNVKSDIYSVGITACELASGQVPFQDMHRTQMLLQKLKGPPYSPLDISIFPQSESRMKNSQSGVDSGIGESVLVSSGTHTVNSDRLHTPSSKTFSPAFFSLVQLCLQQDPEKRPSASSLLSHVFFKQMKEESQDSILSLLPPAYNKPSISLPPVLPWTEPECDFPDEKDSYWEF
As to the kind of experiment: Inhibition of ALS2CR2 in human HeLa cells lysate at 50 uM pre incubated for 15 mins followed by ADP acyl phosphate probe addition and measured after 10 mins by LC-MS/MS analysis relative to control. Conditions: time 25.0 min. The format is subcellular. In a few lines: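 HeLa cell lysates (5 mg/mL total protein) were preincubated with inhibitor at 0, 0.8, 2, 10 or 50 μM for 15 min. ATP or ADP acylphosphate probe was then added (5 μM final) for 10 min, and reactions were stopped with urea. Up to four fragment ions per kinase probe-peptide were quantified by targeted MS. % inhibition was taken relative to untreated lysate. Run in duplicate.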

Data set [4] deals with Ephrin type-A receptor 2 (Homo sapiens, UniProt P29317). As to the kind of experiment: Inhibition of EphA2 in human HeLa cells lysate pre incubated for 15 mins followed by ATP acyl phosphate probe addition and measured after 10 mins by LC-MS/MS analysis. It is filed as subcellular.
Data set [5] concerns the target Epidermal growth factor receptor (Homo sapiens, UniProt P00533). Description: Inhibition of EGFR in human HeLa cells lysate pre incubated for 15 mins followed by ADP acyl phosphate probe addition and measured after 10 mins by LC-MS/MS analysis. It is filed as subcellular.
The nature of data set [6]: Toxicity in C57Bl/6 mouse assessed as effect on glucose level at 50 mg/kg, ip for 14 days (reference value: 181 mg/dl). The format is organism-based. Conditions: in vivo, 336 h, time 14 day.
A short description of data set [7]: Inhibition of HGK/MINK/TNIK in human HeLa cells lysate at 50 uM pre incubated for 15 mins followed by ATP acyl phosphate probe addition and measured after 10 mins by LC-MS/MS analysis relative to control. Conditions: 25 min, condition cancer.
Data set [8] concerns the target T1, Ribosomal protein S6 kinase alpha-3. Description: Inhibition of RSK2 domain 2 in human HeLa cells lysate at 10 uM pre incubated for 15 mins followed by ADP acyl phosphate probe addition and measured after 10 mins by LC-MS/MS analysis relative to control. It is filed as subcellular. Particulars: time 25.0 min.
Data set [9] concerns the target Serine/threonine-protein kinase N2 (Homo sapiens, UniProt Q16513). As to the kind of experiment: Inhibition of PKN2 in human HeLa cells lysate pre incubated for 15 mins followed by ATP acyl phosphate probe addition and measured after 10 mins by LC-MS/MS analysis. The format is subcellular.
Data set [10] addresses T4, Tyrosine-protein kinase CSK (Homo sapiens, UniProt P41240). Description: Inhibition of CSK in human HeLa cells lysate at 2 uM pre incubated for 15 mins followed by ADP acyl phosphate probe addition and measured after 10 mins by LC-MS/MS analysis relative to control. The format is subcellular. Particulars: time 25.0 min.
Data set [11] deals with T4, Tyrosine-protein kinase CSK. Description: Inhibition of CSK in human HeLa cells lysate at 2 uM pre incubated for 15 mins followed by ATP acyl phosphate probe addition and measured after 10 mins by LC-MS/MS analysis relative to control. It is filed as subcellular. Particulars: time 25.0 min.

T4 sequence (P41240 2-450 limits assumed): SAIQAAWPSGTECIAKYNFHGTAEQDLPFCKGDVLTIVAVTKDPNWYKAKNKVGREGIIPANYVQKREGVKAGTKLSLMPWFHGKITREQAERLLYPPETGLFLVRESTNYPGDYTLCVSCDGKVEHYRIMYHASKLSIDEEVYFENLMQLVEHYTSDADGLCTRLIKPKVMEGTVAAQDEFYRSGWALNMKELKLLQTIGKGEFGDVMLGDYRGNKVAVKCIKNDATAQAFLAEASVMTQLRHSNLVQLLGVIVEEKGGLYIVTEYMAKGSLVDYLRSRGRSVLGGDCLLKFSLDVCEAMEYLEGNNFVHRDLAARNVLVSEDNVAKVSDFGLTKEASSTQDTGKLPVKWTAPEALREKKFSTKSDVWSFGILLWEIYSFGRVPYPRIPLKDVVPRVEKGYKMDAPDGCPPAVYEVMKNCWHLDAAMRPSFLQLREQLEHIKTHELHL
T1 sequence (P51812 whole entry, the tested form may be a part): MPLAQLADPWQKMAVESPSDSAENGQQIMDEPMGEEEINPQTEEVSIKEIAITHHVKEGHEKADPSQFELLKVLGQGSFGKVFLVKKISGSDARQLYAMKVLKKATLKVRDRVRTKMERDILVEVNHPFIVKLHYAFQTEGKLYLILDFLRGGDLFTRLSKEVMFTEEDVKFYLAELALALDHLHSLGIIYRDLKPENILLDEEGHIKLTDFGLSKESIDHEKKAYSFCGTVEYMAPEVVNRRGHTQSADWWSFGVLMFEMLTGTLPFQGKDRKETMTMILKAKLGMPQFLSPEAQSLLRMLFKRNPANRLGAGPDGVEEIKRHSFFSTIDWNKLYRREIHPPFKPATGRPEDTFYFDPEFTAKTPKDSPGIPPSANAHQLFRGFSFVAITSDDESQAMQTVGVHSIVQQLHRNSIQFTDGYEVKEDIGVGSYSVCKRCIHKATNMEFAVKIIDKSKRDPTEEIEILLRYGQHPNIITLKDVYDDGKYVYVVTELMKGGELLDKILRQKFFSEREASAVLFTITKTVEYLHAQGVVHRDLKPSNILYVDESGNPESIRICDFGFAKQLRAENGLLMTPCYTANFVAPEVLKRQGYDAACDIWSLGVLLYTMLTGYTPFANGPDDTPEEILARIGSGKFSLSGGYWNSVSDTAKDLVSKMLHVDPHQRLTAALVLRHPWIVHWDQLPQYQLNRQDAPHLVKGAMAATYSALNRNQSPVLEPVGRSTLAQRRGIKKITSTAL
Chain of Serine/threonine-protein kinase N2 (Q16513 whole entry): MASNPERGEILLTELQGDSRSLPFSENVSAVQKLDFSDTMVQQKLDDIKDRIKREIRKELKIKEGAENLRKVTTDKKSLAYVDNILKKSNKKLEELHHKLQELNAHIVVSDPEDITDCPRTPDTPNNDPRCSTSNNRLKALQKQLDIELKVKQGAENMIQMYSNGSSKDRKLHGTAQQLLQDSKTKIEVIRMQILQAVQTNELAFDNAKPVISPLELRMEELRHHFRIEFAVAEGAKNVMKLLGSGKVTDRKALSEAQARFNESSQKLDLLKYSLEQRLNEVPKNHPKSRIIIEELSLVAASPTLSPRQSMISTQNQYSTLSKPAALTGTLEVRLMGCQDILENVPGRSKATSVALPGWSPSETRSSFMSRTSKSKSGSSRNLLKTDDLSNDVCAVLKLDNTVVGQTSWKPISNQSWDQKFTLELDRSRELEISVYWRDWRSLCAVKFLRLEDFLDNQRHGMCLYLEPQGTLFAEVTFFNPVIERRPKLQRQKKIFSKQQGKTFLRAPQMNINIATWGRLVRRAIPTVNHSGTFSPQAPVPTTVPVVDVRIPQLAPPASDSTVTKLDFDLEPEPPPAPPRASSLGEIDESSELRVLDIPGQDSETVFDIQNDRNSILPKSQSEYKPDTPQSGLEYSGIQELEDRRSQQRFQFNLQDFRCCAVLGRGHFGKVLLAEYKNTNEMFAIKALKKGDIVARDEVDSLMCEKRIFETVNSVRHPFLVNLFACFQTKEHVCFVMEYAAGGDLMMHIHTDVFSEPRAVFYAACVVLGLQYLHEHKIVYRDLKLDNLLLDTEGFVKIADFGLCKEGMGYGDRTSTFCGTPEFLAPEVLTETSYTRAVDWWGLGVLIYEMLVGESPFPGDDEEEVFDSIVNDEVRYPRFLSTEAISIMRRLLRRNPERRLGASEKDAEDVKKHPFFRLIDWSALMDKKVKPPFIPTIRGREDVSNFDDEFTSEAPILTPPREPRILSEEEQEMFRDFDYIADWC
Chain of Ephrin type-A receptor 2 (P29317 whole entry): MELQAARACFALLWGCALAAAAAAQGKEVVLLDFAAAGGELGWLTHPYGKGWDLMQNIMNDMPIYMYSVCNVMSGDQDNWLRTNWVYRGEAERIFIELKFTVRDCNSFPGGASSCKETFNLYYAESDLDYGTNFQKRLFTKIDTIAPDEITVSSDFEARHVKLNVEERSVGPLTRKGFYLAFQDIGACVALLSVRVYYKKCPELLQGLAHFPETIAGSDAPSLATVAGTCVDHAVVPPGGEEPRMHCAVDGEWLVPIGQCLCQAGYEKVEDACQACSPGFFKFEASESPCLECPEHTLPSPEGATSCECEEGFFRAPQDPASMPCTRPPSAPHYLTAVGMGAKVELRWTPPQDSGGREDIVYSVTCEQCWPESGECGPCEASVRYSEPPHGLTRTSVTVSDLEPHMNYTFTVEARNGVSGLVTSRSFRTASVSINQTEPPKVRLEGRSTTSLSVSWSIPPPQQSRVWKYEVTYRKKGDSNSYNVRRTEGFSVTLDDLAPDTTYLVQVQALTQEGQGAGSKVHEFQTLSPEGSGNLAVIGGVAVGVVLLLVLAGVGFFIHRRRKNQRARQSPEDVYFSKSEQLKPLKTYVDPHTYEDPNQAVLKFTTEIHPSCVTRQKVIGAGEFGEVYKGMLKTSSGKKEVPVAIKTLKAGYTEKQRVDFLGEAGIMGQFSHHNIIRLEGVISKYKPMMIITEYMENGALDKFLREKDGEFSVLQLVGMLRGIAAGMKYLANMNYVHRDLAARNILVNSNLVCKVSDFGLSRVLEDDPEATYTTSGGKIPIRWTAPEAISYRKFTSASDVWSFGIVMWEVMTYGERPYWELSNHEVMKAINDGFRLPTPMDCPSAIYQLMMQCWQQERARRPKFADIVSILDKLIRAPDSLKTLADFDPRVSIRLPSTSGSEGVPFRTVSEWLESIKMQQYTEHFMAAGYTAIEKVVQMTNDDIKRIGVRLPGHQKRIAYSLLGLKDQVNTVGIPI
Chain of Epidermal growth factor receptor (P00533 whole entry): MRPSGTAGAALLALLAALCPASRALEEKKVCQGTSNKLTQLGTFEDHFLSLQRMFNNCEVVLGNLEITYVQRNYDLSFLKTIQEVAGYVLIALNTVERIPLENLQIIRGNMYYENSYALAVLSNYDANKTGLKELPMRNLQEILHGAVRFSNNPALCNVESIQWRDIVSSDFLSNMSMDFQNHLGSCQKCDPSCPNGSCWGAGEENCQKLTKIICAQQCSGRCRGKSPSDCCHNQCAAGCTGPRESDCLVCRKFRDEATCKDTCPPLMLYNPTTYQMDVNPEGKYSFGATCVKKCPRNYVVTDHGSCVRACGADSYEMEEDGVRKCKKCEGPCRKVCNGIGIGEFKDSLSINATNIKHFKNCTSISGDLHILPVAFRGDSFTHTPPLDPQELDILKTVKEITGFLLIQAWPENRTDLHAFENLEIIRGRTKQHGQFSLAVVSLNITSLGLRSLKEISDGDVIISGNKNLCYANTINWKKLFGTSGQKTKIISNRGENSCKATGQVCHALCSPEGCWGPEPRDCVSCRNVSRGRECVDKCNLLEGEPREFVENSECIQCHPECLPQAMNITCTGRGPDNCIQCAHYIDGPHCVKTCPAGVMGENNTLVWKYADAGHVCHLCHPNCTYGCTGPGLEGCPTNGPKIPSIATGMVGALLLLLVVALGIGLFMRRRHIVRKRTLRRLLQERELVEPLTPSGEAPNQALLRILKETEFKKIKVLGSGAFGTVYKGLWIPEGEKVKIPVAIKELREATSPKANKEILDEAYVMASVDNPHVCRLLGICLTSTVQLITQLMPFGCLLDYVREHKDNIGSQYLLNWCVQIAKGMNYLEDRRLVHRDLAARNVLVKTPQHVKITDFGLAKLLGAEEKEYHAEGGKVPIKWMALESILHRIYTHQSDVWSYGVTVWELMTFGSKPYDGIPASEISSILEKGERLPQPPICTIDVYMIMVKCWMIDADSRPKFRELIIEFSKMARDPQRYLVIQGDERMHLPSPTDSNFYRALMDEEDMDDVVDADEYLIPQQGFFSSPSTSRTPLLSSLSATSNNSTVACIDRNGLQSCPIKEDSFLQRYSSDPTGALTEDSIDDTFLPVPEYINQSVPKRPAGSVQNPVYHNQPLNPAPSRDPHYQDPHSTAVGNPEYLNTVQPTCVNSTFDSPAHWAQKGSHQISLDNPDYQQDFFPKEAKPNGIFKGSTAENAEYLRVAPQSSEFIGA

As to `CCOc1cc(N2CCC(O)CC2)ccc1Nc1ncc2c(n1)N(C)c1ccccc1C(=O)N2C`, the inhibition in [1] was 47.7%; in [2], 6.6%; in data set [3] it was 12.7%; in [8] it was -5.7%; in data set [10], 11.6%; in [11] it was -4.4%. Moreover, the IC50 in [4], in [5] and in data set [9] was > 50 µM in each case. The Activity in data set [6] came to 126 mg/dL. Further, in [7], the inhibition at 50 µM was -2.6%.

As usually defined, the inhibition is the relative decrease from the control value, in per cent. As a reminder, the IC50 is the point on the concentration scale where inhibition reaches its midpoint. Higher therefore signals weaker potency.
